EP2 antag = EP2 receptor (human) inhibition; C6 glioma cells expressing human EP2, cAMP TR-FRET; cells stimulated with saturating PGE2; inhibition, % at 25 µM; 260,000 compounds, 0.52% hits; AID 1422;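 active = percent inhibition above 40 after rounding to a whole number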;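 also: rat C6 glioma host cells with rolipram phosphodiesterase inhibitor present; the protocol text gives 20 µM as final concentration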
Target sequence (P43116 whole entry, looked up): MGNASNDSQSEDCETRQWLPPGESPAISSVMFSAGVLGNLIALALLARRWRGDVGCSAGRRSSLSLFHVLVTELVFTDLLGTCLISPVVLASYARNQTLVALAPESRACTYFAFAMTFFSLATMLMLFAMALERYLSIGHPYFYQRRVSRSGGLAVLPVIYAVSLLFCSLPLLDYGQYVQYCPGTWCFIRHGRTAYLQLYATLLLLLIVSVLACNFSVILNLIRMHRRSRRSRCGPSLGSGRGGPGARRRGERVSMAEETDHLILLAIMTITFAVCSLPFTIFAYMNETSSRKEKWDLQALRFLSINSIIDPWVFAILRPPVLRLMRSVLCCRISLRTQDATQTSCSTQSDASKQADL
Hsp70 act = Hsp70 transcriptional activation, primary screen. HeLa Hsp70 promoter luciferase reporter, luminescence; scaled: vehicle 0, proteasome-inhibitor control 100%. 200,000 compounds, 0.04% hits. activation, % at 10 µM;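 active = activation above the mean across all tested compounds plus 3 SD, cutoff set per campaign, cut at about 5.5% in these data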
EP2 mod = modulators of human EP2 prostaglandin E2 receptor. EP2-expressing cells, cAMP HTRF FRET, PGE2 co-stimulation. induction, % at 25 µM. 260,000 compounds, 0.83% hits. AID 940;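 active = compounds whose cAMP rise, as percent of the full-agonist control response, exceeds 60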;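 also: rat C6 glioma line stably carrying human EP2 under a CMV promoter; the protocol text gives 20 µM as final concentration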
Dynein cargo inh = dynein cargo transport inhibition. 3617.4 mouse cells, GR-EGFP nuclear translocation imaging; test concentration mostly 20 µM; stimulated with dexamethasone, 1 µM; stronger effect = lower value. z-score, hits read low. 220,000 compounds, 0.47% hits;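 active = plate z-score of nuclear minus cytoplasmic receptor signal below a set negative limit, without overly bright fluorescence or cell loss, cut at about -3.5 in these data, passing the limit was not always enough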;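 also: z-score of nuclear minus cytoplasmic ring GR-EGFP intensity difference per well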
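Buffer or medium: tetracycline-free induction medium containing charcoal-stripped FBS / Reagent: dexamethasone agonist, 1.0 µM final, for 30 min / Technique: automated 10x imaging of fixed Hoechst-stained cells / Times: induction 48 h, compound 1 h, agonist 30 min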
EP2 cAMP induct = human EP2 receptor cAMP induction, negative in counter-screens | AID 1080 | calls only at 20 µM (by protocol) | 1,300 compounds, 47% hits | shares compounds with EP2 mod | C6 glioma EP2 cells, cAMP HTRF induction; plus low (about EC15) PGE2 agonist;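 active = cAMP induction above 50% in the main assay while under 30% in all four parallel counter assays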;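 also: rat C6 glioma cells stably expressing human EP2 receptor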
Hsp70 act DR = activates Hsp70 transcription in dose response; shares compounds with Hsp70 act; 70 compounds, 10% hits; HeLa hsp70.1pr-luc reporter, luciferase luminescence; AID 1252; calls only at 99 µM;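 active = over 50% activation at some tested dose; inactive = under 50% activation at every tested dose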
Numbers stand for hits; – = inactive; · = no result given; + = active, no number; ! = repeats disagree. An excerpt weighted towards active compounds, which were near 1.7% of everything screened.

SMILES	EP2 antag	Hsp70 act	EP2 mod	Dynein cargo inh	others
COc1cc(CN2C3CCC2CC(O)(c2ccc(F)cc2)C3)ccc1OC(C)C (centres undefined)	–	·	–	·
CN1C2CCC1/C(=C/c1ccccn1)C(=O)/C2=C\c1ccccn1	–	18	–	-3.6	Hsp70 act DR=+
Cc1nc2ccccc2cc1C[N+]12CN3CN(CN(C3)C1)C2	49.6	·	–	·
Cc1ccc(C2=CCN(CC(=O)Nc3ccc4c(c3)OCO4)CC2)o1	–	·	–	·
CC(C)CCNC(=O)c1c(N)n(CC2CCCO2)c2nc3ccccc3nc12 (centres undefined)	–	–	69.4	–	EP2 cAMP induct=+
Cc1cc2occ(CC(=O)N(CCN(C)C)C3CCN(C)CC3)c2cc1C	–	·	–	·
C[C@@H](O)CN(CCN(C[C@@H](C)O)C[C@@H](C)O)C[C@@H](C)O.O=[N+]([O-])O.[Cu]	40.6	·	–	·
O=C(NC(Cc1ccccc1)C(=O)N1CCC2(CC1)OCCO2)C1CCCCC1 (centres undefined)	–	–	–	–
CCCCCc1nc2c(c(=O)c3ccccc3n2C)c(=O)n1C1CCCCCC1	121.2	–	–	–
Oc1c(Cl)c(Cl)c(Cl)c(Cl)c1Cl (tested in a mixture with another compound)	65.4	·	–	·
COC(=O)C[C@]1(C(=O)OC)CN(C#N)N(c2ccc(Cl)cc2)C12c1ccccc1-c1ccccc12	–	12.3	–	-4.37	Hsp70 act DR=–
Cc1ccccc1-n1c(/C=C/c2ccccn2)nc2ccccc2c1=O	–	·	–	–
CN(C/N=C(\N)N[N+](=O)[O-])S(=O)(=O)c1ccccc1	–	–	–	–
CC(C)[C@]1(O)[C@@H](OC(=O)c2ccc[nH]2)[C@@]2(O)[C@@]3(C)C[C@]4(O)O[C@@]5([C@H](O)[C@@H](C)CC[C@@]35O)[C@@]2(O)[C@@]41C	51.1	·	–	·
c1cncc(CNCC2CCCCC2)c1	–	·	–	·
CCCN1CCC[C@@H]2Cc3nc(N)ncc3C[C@H]21	–	·	66.2	·
Cc1cc2c(C(C)C)c(O)c(O)c(C=O)c2c(O)c1-c1c(C)cc2c(C(C)C)c(O)c(O)c(C=O)c2c1O	47.4!	–	–	–
CCCN1CCC[C@@H]2Cc3[nH]ncc3C[C@H]21	–	·	–	·
COc1cc2c(cc1O)C[C@@H]1c3c(cc(O)c(OC)c3-2)CCN1C	–	·	–	·
Clc1ccccc1C1NCc2ccccc2-n2cccc21 (centres undefined)	–	–	68.5	–	EP2 cAMP induct=+
NC(=NCCC[C@H](N)C(=O)O)N[N+](=O)[O-]	–	·	85.6!	·	EP2 cAMP induct=–
C[C@H](N)[C@H](O)c1ccc(O)c(O)c1	–	·	74.4	·	EP2 cAMP induct=–
Cc1cc2c(C(F)(F)F)cc(=O)oc2c2c1NCCC2	–	–	–	–
NCCc1ccc(O)cc1	–	–	–	–
Cn1ccnc1C1(O)CC2CCC(C1)N2CC(=O)NCc1ccc(F)cc1 (centres undefined)	·	·	–	·
SMILES	EP2 antag	Hsp70 act	EP2 mod	Dynein cargo inh	others
OC[C@@H]1CCCN2CCCC[C@H]12	–	·	–	·
COC[C@H]1OC(=O)c2coc3c2[C@@]1(C)C1=C(C3=O)C2CCC(=O)[C@@]2(C)C[C@H]1OC(C)=O (some centres undefined)	–	·	–	·	EP2 cAMP induct=–
CC(C)c1nccn1Cc1ccc(Cl)cc1Cl	–	·	106.0	·	EP2 cAMP induct=–
CCC(C)NC(=O)c1c(N)n(CC2CCCO2)c2nc3ccccc3nc12 (centres undefined)	–	–	–	–
O=C(c1cn(Cc2ccccc2)c2ccccc12)C1CC1	–	–	65.5	–	EP2 cAMP induct=–
CCOP(=S)(OCC)Oc1nc(Cl)c(Cl)cc1Cl	–	·	68.2	·	EP2 cAMP induct=+
CN(C)CCN(C(=O)Cc1csc(-c2ccccc2F)n1)C1CCCCC1	–	·	–	·
O=C1NC(=S)NC(=O)C1=Cc1cccc2cc3ccccc3cc12	97.7!	·	–	–
Cc1nc(-c2ccc(F)cc2)c(CC(=O)N2CCCCC2CN2CCCCC2)s1 (centres undefined)	–	·	–	·
C=CCSc1nc2ccccc2c(=O)n1-c1ccccc1C	–	·	78.1	·
C[N+]1(C)C2CC(OC(=O)[C@@H](CO)c3ccccc3)CC1C1OC12 (some centres undefined)	–	·	–	·
CN1CCc2cc(O)cc3c2[C@H]1Cc1ccc(O)c(O)c1-3	102.4!	·	–	·
CCCCCCCCCc1ccc(O)cc1	–	·	–	·	EP2 cAMP induct=–
COc1cccc(C2(NC(=O)c3cnn(C(C)C)c3)CCCC2)c1	·	·	–	·
CC(=O)OC1=CC2=CC[C@H]3[C@@H]4CCC(=O)[C@@]4(C)CC(=O)[C@]3(S)[C@]2(C)CC1	63.3	·	–	·
O=c1oc2ccccc2c(O)c1C1c2ncccc2-c2c1c(=O)oc1ccccc21 (centres undefined)	–	·	–	·
CC(=O)N1CCCc2cc(C(O)CN3CC=C(c4ccccc4)CC3)ccc21 (centres undefined)	–	·	–	·
CC(=O)O[C@H]1CC[C@H]2[C@H]3CCC4=C[C@@H](C5SCCS5)[C@H](OC(C)=O)C[C@]4(C)[C@@H]3CC[C@]12C	–	·	–	·
CC(=O)N1CCCc2cc(C(O)CN3CC=C(c4ccc(F)cc4)CC3)ccc21 (centres undefined)	–	·	–	·
CCC(=O)c1cn(Cc2ccccc2)c2ccccc12	–	–	–	–
CC(c1ccc(F)cc1)n1cc(C(=O)NC2CCCC2)nn1 (centres undefined)	–	·	–	·
Cc1ccccc1C(=O)NC(Oc1ccccc1)C(Cl)(Cl)Cl (centres undefined)	–	–	63.4	–
COc1cc(OC)c(OC)cc1CNCCc1ccc(OC)c(OC)c1	–	–	67.3	–	EP2 cAMP induct=–
O=C(CNC1CCCCC1)N1CCC2(CC1)OCCO2	–	–	72.7!	–	EP2 cAMP induct=–
OCC[n+]1c2ccccc2nc2ccc(N3CCOCC3)cc21	100.8	·	–	–
SMILES	EP2 antag	Hsp70 act	EP2 mod	Dynein cargo inh	others
C=CCc1cc(C=C2C(=O)N(C)C(=O)N(C)C2=O)cc(OCC)c1OCc1ccccc1	–	–	88.3	–	EP2 cAMP induct=–
c1ccc(CCNCc2c[nH]c3ccccc23)cc1	–	·	–	·
Cc1ccc(C2=CCN(CC(=O)N(C)C3CCCCC3)CC2)o1	·	·	–	·
O=P(O)(OP(=O)(O)c1ccccc1)c1ccccc1 (tested in a mixture with another compound)	48.5	·	–	·
CCCN1CCc2cc(O)cc3c2[C@H]1Cc1ccc(O)c(O)c1-3	76.8!	·	–	·
C[N+]1([O-])[C@@H]2CC(OC(=O)[C@@H](CO)c3ccccc3)C[C@H]1[C@H]1O[C@H]12 (some centres undefined)	48.9	·	–	·
COc1ccc(N2C(=O)NC(=O)/C(=C\c3ccccc3[N+](=O)[O-])C2=O)cc1	–	–	–	–

High-throughput results (PubChem)
